KDM4C inh: KDM4C (human) demethylase inhibition | hit rate 0.15% among 96,000 | Q9H3R0 | GST-KDM4C 2-372, H3K9me3 peptide, LANCE TR-FRET | AID 720574 | inhibition, % at 12.5 µM;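 active = mean replicate inhibition above about 25%, with at least 55% of replicates also reaching it, limit read from the data, passing the limit was not always enough; inconclusive = only one of those two conditions met; inactive = neither condition met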
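Test system – GST-tagged GASC-1 (JMJD2C) catalytic fragment, aa 2-372 · Medium – HEPES buffer, pH 7.5, plus ascorbate · Reagent – H3K9me3 peptide with Fe(II)/2OG · Compound – one test concentration per compound · Timing – 30 min reaction, 60 min detection, RT · Technique – TR-FRET with Eu antibody and ULight streptavidin, EDTA stop · Read-out basis – inhibition from TR-FRET ratio decrease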
IDH1 R132H inh: blocks human IDH1 R132H reductase activity; diaphorase/resazurin fluorescence, 60 min; inhibition, % at 10 µM; hit rate 0.18% among 70,000; AID 624101; in the data active = inhibition above about 34%; inconclusive = no clear call, values can overlap the other calls; inactive = below about 11%;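 note: 0% = DMSO and 100% = no enzyme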
Target sequence (O75874 whole entry R132H): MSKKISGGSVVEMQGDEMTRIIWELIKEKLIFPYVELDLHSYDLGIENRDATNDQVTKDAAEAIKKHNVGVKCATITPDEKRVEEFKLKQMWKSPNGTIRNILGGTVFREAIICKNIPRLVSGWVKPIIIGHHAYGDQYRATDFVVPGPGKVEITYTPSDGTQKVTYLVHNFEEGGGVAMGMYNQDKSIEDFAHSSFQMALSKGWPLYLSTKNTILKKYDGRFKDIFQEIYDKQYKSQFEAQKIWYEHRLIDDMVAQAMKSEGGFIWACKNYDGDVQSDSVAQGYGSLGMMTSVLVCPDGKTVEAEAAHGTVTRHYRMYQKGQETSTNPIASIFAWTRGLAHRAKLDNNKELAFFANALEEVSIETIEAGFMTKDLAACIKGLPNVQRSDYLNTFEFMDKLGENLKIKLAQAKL
T cruzi growth-1: T. cruzi proliferation inhibition. T. cruzi beta-gal in NIH3T3, GalScreen luminescence, 90 h. inhibition, % at 8.34 µM. hit rate 5.9% among 77,000;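 active = mean inhibition above about 93%, with at least 55% of replicates each passing it, limit read from the data, passing the limit was not always enough; inconclusive = only one of those two conditions holds; inactive = neither condition holds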
T cruzi growth-2: blocks T. cruzi growth in NIH3T3 host cells; shares compounds with T cruzi growth-1; T. cruzi beta-gal in NIH3T3, GalScreen luminescence, 90 h; inhibition, % at 8.35 µM; hit rate 72% among 5,600; AID 651739;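 active = mean replicate inhibition above about 95% and at least 55% of replicates individually reaching it, limit read from the data; inconclusive = only one of the two criteria is met; inactive = neither criterion is met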
T cruzi growth-3: Trypanosoma cruzi proliferation inhibition. hit rate 21% among 5,600. inhibition, % at 2.09 µM. T. cruzi beta-gal in NIH3T3, GalScreen luminescence, 90 h. shares compounds with T cruzi growth-1;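 active = mean inhibition above about 95%, with at least 55% of replicates also reaching it, limit read from the data; inconclusive = meets just one of the two conditions; inactive = meets neither condition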;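 note: plate controls were neutral control median for no effect and positive control median for full effect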
NIH3T3 tox: kills mouse NIH/3T3 fibroblasts; shares compounds with T cruzi growth-1; NIH/3T3 viability, CellTiter-Glo ATP luminescence, 90 h; cytotoxicity (signal decrease), % at 8.35 µM; hit rate 14% among 5,600; AID 651742;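 active = mean signal decrease across replicates above about 35% based on untreated-well scatter, with enough replicates individually passing, limit read from the data; inconclusive = no rule stated though some were filed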;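 note: 0% = median of neutral control wells and 100% = median of positive control wells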
3T3 cytotox 2: NIH/3T3 (mouse) viability loss; shares compounds with T cruzi growth-1; NIH/3T3 viability, CellTiter-Glo ATP luminescence, 90 h; inhibition, % at 24.9 µM; hit rate 56% among 5,600; AID 651744;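 active = mean loss of cell viability signal at or above a set limit, and enough replicates individually reaching it; inconclusive = meets only the mean limit or only the replicate share; inactive = meets neither condition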;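 note: 0% = median of neutral control wells and 100% = median of positive control wells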
The depositor's hits bear a star; ? = inconclusive; . = no result given. This excerpt belongs to a sample that is enriched for hits.

SMILES	KDM4C inh	IDH1 R132H inh	T cruzi growth-1	T cruzi growth-2	T cruzi growth-3	NIH3T3 tox	3T3 cytotox 2
Cc1ccccc1NC(=O)c1ccc(OCC(=O)Nc2ccccc2C(F)(F)F)cc1	.	0	.	.	.	.	.
C[C@@H]1CN([C@H](C)CO)S(=O)(=O)c2ccc(/C=C/c3ccccc3)cc2O[C@H]1CN(C)Cc1cccnc1	6	.	.	.	.	.	.
O=C(c1cccc(F)c1)N1CCCCN2[C@@H](CO)[C@H](c3ccc(-c4ccncc4)cc3)[C@@H]2C1	1	.	109*	101*	89	11	47*
O=C(C[C@H]1CC[C@@H]2[C@H](COC[C@@H](O)CN2C(=O)Nc2ccc(Cl)c(Cl)c2)O1)NCc1ccc(Cl)cc1	0	.	102*	100*	-12	38*	56*
O=S(=O)(Cc1ccccc1)N1CCCCN2[C@H](CO)[C@H](c3ccc(-c4ccccc4)cc3)[C@H]2C1	-1	.	106*	98*	63	54*	104*
O=C(C[C@@H]1CC[C@@H]2[C@H](COC[C@@H](O)CN2C(=O)Nc2ccc(Cl)cc2)O1)NCCc1ccncc1	0	.	119*	94	80	-14	-8
Cc1cc(Br)ccc1NC(=O)CSc1nnc(N)s1	.	-1	.	.	.	.	.
Cc1ccc(-c2ccc([C@@H]3[C@@H](CO)N4CCCCN(C(=O)Nc5ccccc5)C[C@@H]34)cc2)cc1	-1	.	110*	106*	72	26	104*
C[C@@H]1CCCCO[C@H](CN(C)Cc2ccc(C(=O)O)cc2)[C@H](C)CN([C@H](C)CO)C(=O)c2cc(NS(=O)(=O)c3cccs3)ccc2O1	0	8	48	.	.	.	.
C[C@@H]1CN([C@H](C)CO)S(=O)(=O)c2ccc(C#CCN(C)C)cc2O[C@H]1CN(C)C(=O)C1CCC1	1	-4	100*	?	100*	-1	2
C[C@@H]1CN([C@@H](C)CO)S(=O)(=O)c2ccc(C3=CCCCC3)cc2O[C@@H]1CN(C)C(=O)C1CC1	0	.	65	.	.	.	.
NC(=O)COc1ccc(Br)cc1C1C2=C(CCCC2=O)NC2=C1C(=O)CCC2	.	-1	.	.	.	.	.
C[C@H]1CN([C@@H](C)CO)S(=O)(=O)c2ccc(C3=CCCC3)cc2O[C@@H]1CN(C)Cc1ccncc1	0	.	117*	98*	?	45*	97*
C[C@@H]1CN([C@H](C)CO)S(=O)(=O)c2ccc(C#CC3CCCC3)cc2O[C@@H]1CN(C)C(=O)C1CC1	0	-3	-94	.	.	.	.
CC(C)CC#Cc1ccc2c(c1)O[C@H](CN(C)C(=O)c1cccnc1)[C@H](C)CN([C@@H](C)CO)S2(=O)=O	5	11	61	.	.	.	.
C[C@H]1CCCCO[C@H](CN(C)Cc2ccc(C(F)(F)F)cc2)[C@@H](C)CN([C@@H](C)CO)C(=O)c2cc(NS(=O)(=O)c3ccccc3)ccc2O1	0	.	?	91	97*	3	104*
COc1ccc2cc1/C=C\NC(=O)C(Cc1ccccc1)NC(=O)C1C(CCN1C(=O)C(NC(=O)C(C)N(C)C)C(C)C)O2 (stereo not given)	.	0	.	.	.	.	.
COc1ccc(NC(=O)N(C)C[C@@H]2Oc3ccc(NC(=O)CCC(F)(F)F)cc3C(=O)N([C@H](C)CO)C[C@H]2C)cc1	0	1	101*	75	5	-11	0
OCCCn1c(-c2ccc(Cl)cc2)cn2c3ccccc3nc12	.	-1	.	.	.	.	.
Cc1noc(C)c1S(=O)(=O)N(C)C[C@@H]1OCCCC[C@@H](C)Oc2ccc(NC(=O)Nc3ccc4c(c3)OCO4)cc2C(=O)N([C@H](C)CO)C[C@@H]1C	-2	.	58	.	.	.	.
O=C(Nc1ccccc1F)N1CCCCN2[C@H](CO)[C@@H](c3ccc(C#Cc4cccnc4)cc3)[C@H]2C1	0	.	14	.	.	.	.
COc1ccccc1N(CC(=O)N(C)C)S(=O)(=O)c1ccc(C)cc1	.	0	.	.	.	.	.
CCCC#Cc1ccc([C@@H]2[C@@H](CO)N(C(=O)C3CC3)[C@H]2C#N)cc1	2	.	101*	98*	70	-5	36*
O=C(C[C@H]1CC[C@@H]2[C@H](COC[C@@H](O)CN2C(=O)Nc2ccc(Cl)c(Cl)c2)O1)NCc1ccc(F)cc1	-2	.	63	.	.	.	.
C[C@@H]1CN([C@@H](C)CO)C(=O)c2cc(NS(=O)(=O)c3cccs3)ccc2O[C@@H](C)CCCCO[C@@H]1CN(C)Cc1ccc(C(=O)O)cc1	1	.	-144	.	.	.	.
SMILES	KDM4C inh	IDH1 R132H inh	T cruzi growth-1	T cruzi growth-2	T cruzi growth-3	NIH3T3 tox	3T3 cytotox 2
Cc1ccccc1C(C#N)C(CC#N)c1ccccc1 (stereo not given)	.	-1	.	.	.	.	.
Cc1ccccc1S(=O)(=O)N1CCCCN2[C@H](CO)[C@@H](c3ccc(-c4cccc(F)c4)cc3)[C@H]2C1	-1	.	106*	104*	59	18	76*
Cc1noc(C)c1S(=O)(=O)N(C)C[C@@H]1OCCCC[C@@H](C)Oc2ccc(NC(=O)Nc3ccc4c(c3)OCO4)cc2C(=O)N([C@@H](C)CO)C[C@@H]1C	1	.	58	.	.	.	.
COc1cc([C@H]2OC[C@H]3[C@@H]2CO[C@@H]3c2ccc(OC)c(OC)c2)ccc1O	.	0	.	.	.	.	.
COc1ccc(S(=O)(=O)N(C)C[C@H]2Oc3cc(-c4cccc(F)c4)ccc3S(=O)(=O)N([C@H](C)CO)C[C@@H]2C)cc1	-1	-1	.	.	.	.	.
C[C@H](CO)N1C[C@H](C)[C@H](CN(C)C(=O)Nc2ccccc2F)Oc2ncc(/C=C/c3ccccc3)cc2C1=O	1	1	102	.	.	.	.
COc1cc(OC)c(C2=NOC(C(=O)Nc3sc4c(c3C#N)CCCC4)C2)cc1Cl (stereo not given)	.	0	.	.	.	.	.
C[C@H](CO)N1C[C@H](C)[C@H](CN(C)C(=O)Nc2cc(F)ccc2F)Oc2cc(C#CC3CC3)ccc2S1(=O)=O	-3	.	117*	112*	45	4	25
Cc1cccc(S(=O)(=O)N2CCCCN3[C@H](CO)[C@H](c4ccc(C#CC5CC5)cc4)[C@@H]3C2)c1	1	.	91	.	.	.	.
Cn1nnnc1SCC(=O)Nc1ccc2ccccc2c1	.	0	.	.	.	.	.
CCCC#Cc1ccc([C@@H]2[C@H]3CN(CCC)CCCCN3[C@H]2CO)cc1	0	.	79	.	.	.	.
CN(C)C(=O)c1ccc(-c2ccc([C@H]3[C@@H](CO)N4CCCCN(C(=O)C5CCCC5)C[C@H]34)cc2)cc1	.	.	102*	105*	101*	15	39*
C/C=C/c1ccc([C@@H]2[C@@H](CO)N3CCCCN(S(=O)(=O)c4ccc(F)cc4)C[C@H]23)cc1	-3	.	86	.	.	.	.
CCCN(C)C[C@@H]1Oc2cc(C#CCC(C)C)ccc2S(=O)(=O)N([C@@H](C)CO)C[C@H]1C	-1	.	.	.	.	.	.
C[C@H]1CN([C@@H](C)CO)C(=O)c2cc(C#Cc3ccccc3F)cnc2O[C@@H]1CN(C)C(=O)c1ccc2c(c1)OCO2	1	.	125*	110*	42	33	37*
OC[C@H]1[C@@H](c2ccc(C#CC3CCCC3)cc2)[C@@H]2CN(CCC(F)(F)F)CCCCN12	0	.	73	.	.	.	.
Cc1ccc(S(=O)(=O)N(C)C[C@@H]2OCCCC[C@H](C)Oc3ccc(NC(=O)NC4CCCCC4)cc3C(=O)N([C@@H](C)CO)C[C@@H]2C)cc1	-1	1	101*	106*	93	3	1
C[C@H](CO)N1C[C@H](C)[C@@H](CN(C)S(=O)(=O)c2cccs2)Oc2ccc(NC(=O)Nc3ccc(C(F)(F)F)cc3)cc2C1=O	-1	0	-37	.	.	.	.

From PubChem BioAssay
